Data: ChEMBL document CHEMBL3856229, “Hybrid Antibiotic Overcomes Resistance in P. aeruginosa by Enhancing Outer Membrane Penetration and Reducing Efflux” (J Med Chem, 2016)

Legend:
Assay type in all cases: functional
Pseudomonas aeruginosa [1] = assay: Antibacterial activity against multidrug-resistant/tobramycin-susceptible Pseudomonas aeruginosa isolate 84745
Pseudomonas aeruginosa [2] = assay: Potentiation of ciprofloxacin induced antibacterial activity against multidrug/extremely drug-resistant Pseudomonas aeruginosa isolate PA264-104354 assessed as ciprofloxacin MIC at <= […] ug/ml (reference value: […] to […] ug/ml)
Acinetobacter baumannii = assay: Antibacterial activity against fluoroquinolone resistant Acinetobacter baumannii isolate ABO30
Escherichia coli [3] = assay: Antibacterial activity against fluoroquinolone resistant Escherichia coli isolate 91191 harboring beta-lactamase CTX-M-14/TEM-1
Pseudomonas aeruginosa [4] = assay: Antibacterial activity against extremely drug-resistant Pseudomonas aeruginosa isolate 104354 infected in Galleria mellonella assessed as larvae survival administered as single dose measured after 24 to 96 hrs
In short: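 Galleria mellonella larvae were infected with 10^6 CFU of XDR P. aeruginosa #104354, resistant to all antipseudomonal classes except colistin. A single injected drug dose was given 2 h post-infection: 50 mg/kg with survival read at 24 h, or 75 mg/kg with survival read at 96 h. Controls were infected untreated larvae and PBS-injected larvae. Two independent experiments of 15 larvae each (n = 30).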

Escherichia coli [5] = assay: Antibacterial activity against fluoroquinolone resistant Escherichia coli isolate 90087 harboring beta-lactamase CTX-M-15/OXA-1
Pseudomonas aeruginosa [6] = assay: Antibacterial activity against Pseudomonas aeruginosa PAO1
Pseudomonas aeruginosa [7] = assay: Antibacterial activity against pandrug-resistant Pseudomonas aeruginosa isolate 91433
Escherichia coli [8] = assay: Antibacterial activity against fluoroquinolone resistant Escherichia coli isolate 89439 harboring beta-lactamase CTX-M-15/OXA-1

## COc1c(N2C[C@@H]3CCCN(CCCCCCCCCCCCO[C@@H]4[C@@H](O[C@H]5O[C@H](CO)[C@@H](O)[C@H](N)[C@H]5O)[C@H](N)C[C@H](N)[C@H]4O[C@H]4O[C@H](CN)[C@@H](O)C[C@H]4N)[C@@H]3C2)c(F)cc2c(=O)c(C(=O)O)cn(C3CC3)c12.Cl.Cl.Cl.Cl.Cl
Pseudomonas aeruginosa [1]
  MIC: 8 µg/mL
Pseudomonas aeruginosa [2]
  MIC: 1 µg/mL
Acinetobacter baumannii
  MIC: 8 to 64 µg/mL
Escherichia coli [3]
  MIC: ≥ 64 µg/mL
Pseudomonas aeruginosa [4]
  Activity: Dose-dependent effect
Escherichia coli [5]
  MIC: ≥ 64 µg/mL
Pseudomonas aeruginosa [6]
  MIC: 4 µg/mL
Pseudomonas aeruginosa [7]
  MIC: 8 µg/mL
Escherichia coli [8]
  MIC: ≥ 64 µg/mL
